Test results as given in ChEMBL document CHEMBL4673173, “Cyrene(TM) is a green alternative to DMSO as a solvent for antibacterial drug discovery against ESKAPE pathogens” (RSC Med Chem, 2020).
≈ marks a conversion by molar mass, not a printed value. Counter-ions that a name gives are not always drawn. Calls of active or inactive are those of the source. The rule behind the calls is not given here. Bridge positions count the residues as written; N and C are the ends. Square brackets hold non-standard residues; d marks the D form. Peptide text beside a SMILES is read from it. * marks the point of attachment. X1 = CC[C@H](C)CCCCC(=O)*; Dab = NCC[C@H](N)C(=O)O

Experiments:
[1] = tested on: Enterococcus faecalis; details: ATCC 51299
[2] = tested on: Acinetobacter baumannii; assay: Antibacterial activity against Acinetobacter baumannii ATCC 19606 using cyrene as solvent by broth microdilution method; type: functional; details: ATCC 19606 = CIP 70.34 = JCM 6841
[3] = tested on: Enterococcus faecalis; details: ATCC 51299; remark: listed apart in the source
[4] = tested on: Klebsiella pneumoniae; assay: Antibacterial activity against Klebsiella pneumoniae ATCC 700603 using cyrene as solvent by broth microdilution method; type: functional
[5] = tested on: Pseudomonas aeruginosa; assay: Antibacterial activity against Pseudomonas aeruginosa ATCC 27893 using DMSO as solvent by broth microdilution method; type: functional
[6] = tested on: Klebsiella pneumoniae; assay: Antibacterial activity against Klebsiella pneumoniae ATCC 700603 using DMSO as solvent by broth microdilution method; type: functional
[7] = tested on: Staphylococcus aureus; details: ATCC 43300
[8] = tested on: Pseudomonas aeruginosa; assay: Antibacterial activity against Pseudomonas aeruginosa ATCC 27893 using cyrene as solvent by broth microdilution method; type: functional
[9] = tested on: Acinetobacter baumannii; assay: Antibacterial activity against Acinetobacter baumannii ATCC 19606 using DMSO as solvent by broth microdilution method; type: functional; details: ATCC 19606 = CIP 70.34 = JCM 6841
[10] = tested on: Escherichia coli; assay: Antibacterial activity against Escherichia coli ATCC 25922 using DMSO as solvent by broth microdilution method; type: functional
[11] = tested on: Staphylococcus aureus; details: ATCC 43300; remark: listed apart in the source
[12] = tested on: Escherichia coli; assay: Antibacterial activity against Escherichia coli ATCC 25922 using cyrene as solvent by broth microdilution method; type: functional
[13] = tested on: Klebsiella pneumoniae; details: 700603
[14] = tested on: Enterococcus faecalis; assay: microbe, parasite or virus in culture; type: functional; details: ATCC 51299
[15] = tested on: Enterococcus faecalis; assay: microbe, parasite or virus in culture; type: functional; details: ATCC 51299; remark: listed apart in the source
[16] = tested on: Staphylococcus aureus; assay: microbe, parasite or virus in culture; type: functional; details: ATCC 43300
[17] = tested on: Acinetobacter baumannii; details: ATCC 19606 = CIP 70.34 = JCM 6841
[18] = tested on: Acinetobacter baumannii; details: ATCC 19606 = CIP 70.34 = JCM 6841; remark: listed apart in the source
[19] = tested on: Staphylococcus aureus; assay: microbe, parasite or virus in culture; type: functional; details: ATCC 43300; remark: listed apart in the source
[20] = tested on: Pseudomonas aeruginosa; details: ATCC 27893
[21] = tested on: Escherichia coli; details: ATCC 25922
[22] = tested on: Escherichia coli; details: ATCC 25922; remark: listed apart in the source
[23] = tested on: Klebsiella pneumoniae; details: 700603; remark: listed apart in the source
[24] = tested on: Pseudomonas aeruginosa; details: ATCC 27893; remark: listed apart in the source
[25] = tested on: Pseudomonas aeruginosa; assay: Antibacterial activity against Pseudomonas aeruginosa […] by broth microdilution method; type: functional
Procedure, shortened: (§1)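 Antibiotics were dissolved as stock solutions in either DMSO or Cyrene™, neat or mixed with water, at 5–10 mM (stock). Each drug was tested in parallel with both vehicles. Growth inhibition was read as MIC80 […]. NA means no activity at the highest concentration tested.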

[26] = tested on: Acinetobacter baumannii; assay: Antibacterial activity against Acinetobacter baumannii ATCC 19606 by broth microdilution method; type: functional, ATCC 19606 = CIP 70.34 = JCM 6841
Procedure, shortened: as §1

[27] = tested on: Staphylococcus aureus; assay: Antibacterial activity against Staphylococcus aureus ATCC 43300 by broth microdilution method; type: functional
Procedure, shortened: as §1

[28] = tested on: Enterococcus faecalis; assay: Antibacterial activity against Enterococcus faecalis ATCC 51299 by broth microdilution method; type: functional
Procedure, shortened: as §1

[29] = tested on: Klebsiella pneumoniae; assay: Antibacterial activity against Klebsiella pneumoniae ATCC 700603 by broth microdilution method; type: functional
Procedure, shortened: as §1

[30] = tested on: Escherichia coli; assay: Antibacterial activity against Escherichia coli ATCC 25922 by broth microdilution method; type: functional
Procedure, shortened: as §1

Structure (SMILES)	MIC80 [1]	MIC80 [2] [µM]	MIC80 [3]	MIC80 [4] [µM]	MIC80 [5] [µM]	MIC80 [6] [µM]	MIC80 [8] [µM]	MIC80 [9] [µM]	MIC80 [10] [µM]	MIC80 [12] [µM]	MIC80 [13]	MIC80 [14] [µM]	MIC80 [15] [µM]	MIC80 [16] [µM]	MIC80 [19] [µM]	MIC80 [23]	also measured
CC[C@H](C)CCCCC(=O)N[C@@H](CCN)C(=O)N[C@H](C(=O)N[C@@H](CCN)C(=O)N[C@H]1CCNC(=O)[C@H]([C@@H](C)O)NC(=O)[C@H](CCN)NC(=O)[C@H](CCN)NC(=O)[C@H](CC(C)C)NC(=O)[C@@H](Cc2ccccc2)NC(=O)[C@H](CCN)NC1=O)[C@@H](C)O (X1-[Dab]T[Dab][Dab][Dab][dF]L[Dab][Dab]T; lactam 4-C)	inactive	1.6 (≈ 1.93 µg/mL)	inactive	1.6 (≈ 1.93 µg/mL)	3.1 (≈ 3.73 µg/mL)	1.6 (≈ 1.93 µg/mL)	3.1 (≈ 3.73 µg/mL)	1.6 (≈ 1.93 µg/mL)	1.6 (≈ 1.93 µg/mL)	1.6 (≈ 1.93 µg/mL)	–	–	–	–	–	–	MIC80 [7]: inactive; MIC80 [11]: inactive
CN[C@H](CC(C)C)C(=O)N[C@H]1C(=O)N[C@@H](CC(N)=O)C(=O)N[C@H]2C(=O)N[C@H]3C(=O)N[C@H](C(=O)N[C@H](C(=O)O)c4cc(O)cc(O)c4-c4cc3ccc4O)[C@H](O)c3ccc(c(Cl)c3)Oc3cc2cc(c3O[C@@H]2O[C@H](CO)[C@@H](O)[C@H](O)[C@H]2O[C@H]2C[C@](C)(N)[C@H](O)[C@H](C)O2)Oc2ccc(cc2Cl)[C@H]1O [VANCOMYCIN HYDROCHLORIDE]	–	–	–	–	–	–	–	–	–	–	inactive	13	13	0.39	0.39	inactive	MIC80 [17]: inactive; MIC80 [18]: inactive; MIC80 [20]: inactive; MIC80 [21]: inactive; MIC80 [22]: inactive; MIC80 [24]: inactive
O=C1CC[C@H]2CO[C@@H]1O2	–	–	–	–	–	–	–	–	–	–	–	–	–	–	–	–	MIC80 [25]: 8 %v/v; MIC80 [26]: 8 %v/v; MIC80 [27]: 8 %v/v; MIC80 [28]: 4 %v/v; MIC80 [29]: 8 %v/v; MIC80 [30]: 5 %v/v
O=C(O)c1cn(C2CC2)c2cc(N3CCNCC3)c(F)cc2c1=O [CIPROFLOXACIN HYDROCHLORIDE]	–	1.6	–	0.39	0.39	0.39	0.39	1.6	–	–	–	0.39	0.39	1.6	1.6	–	–
C[S+](C)[O-] [DIMETHYL SULFOXIDE]	–	–	–	–	–	–	–	–	–	–	–	–	–	–	–	–	MIC80 [25]: 16 %v/v; MIC80 [26]: 16 %v/v; MIC80 [27]: 16 %v/v; MIC80 [28]: 8 %v/v; MIC80 [29]: 16 %v/v; MIC80 [30]: 10 %v/v
C[C@H]1COc2c(N3CCN(C)CC3)c(F)cc3c(=O)c(C(=O)O)cn1c23 [LEVOFLOXACIN]	–	0.39 (≈ 0.141 µg/mL)	–	0.78 (≈ 0.282 µg/mL)	1.6 (≈ 0.578 µg/mL)	0.78 (≈ 0.282 µg/mL)	1.6 (≈ 0.578 µg/mL)	0.39 (≈ 0.141 µg/mL)	0.019 (≈ 0.00687 µg/mL)	0.019 (≈ 0.00687 µg/mL)	–	0.19 (≈ 0.0687 µg/mL)	0.39 (≈ 0.141 µg/mL)	0.78 (≈ 0.282 µg/mL)	0.78 (≈ 0.282 µg/mL)	–	–
CC1(C)S[C@@H]2[C@H](NC(=O)Cc3ccccc3)C(=O)N2[C@H]1C(=O)O [PENICILLIN G SODIUM]	inactive	–	inactive	–	–	–	–	–	–	–	inactive	–	–	34	34	inactive	MIC80 [17]: inactive; MIC80 [18]: inactive; MIC80 [20]: inactive; MIC80 [21]: inactive; MIC80 [22]: inactive; MIC80 [24]: inactive
CN(C)[C@@H]1C(O)=C(C(N)=O)C(=O)[C@@]2(O)C(O)=C3C(=O)c4c(O)cccc4[C@@](C)(O)[C@H]3C[C@@H]12 [TETRACYCLINE]	inactive	12.5 (≈ 5.56 µg/mL)	inactive	–	25 (≈ 11.1 µg/mL)	–	25 (≈ 11.1 µg/mL)	25 (≈ 11.1 µg/mL)	3.13 (≈ 1.39 µg/mL)	3.13 (≈ 1.39 µg/mL)	inactive	–	–	0.78 (≈ 0.347 µg/mL)	0.78 (≈ 0.347 µg/mL)	inactive	–
NC[C@H]1O[C@H](O[C@H]2[C@H](O)[C@@H](O[C@H]3O[C@H](CO)[C@@H](O)[C@H](N)[C@H]3O)[C@H](N)C[C@@H]2N)[C@H](N)C[C@@H]1O [TOBRAMYCIN]	inactive	3.1 (≈ 1.45 µg/mL)	inactive	13 (≈ 6.08 µg/mL)	1.6 (≈ 0.748 µg/mL)	13 (≈ 6.08 µg/mL)	1.6 (≈ 0.748 µg/mL)	3.1 (≈ 1.45 µg/mL)	0.78 (≈ 0.365 µg/mL)	0.78 (≈ 0.365 µg/mL)	–	–	–	–	–	–	MIC80 [7]: inactive; MIC80 [11]: inactive
